The results in this text go back to PubChem BioAssay AID588768 (The Scripps Research Institute Molecular Screening Center, 2011).

Activity calls are given as the source filed them.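 The calls were made as follows: active = cytotoxic, with CC50, the dose killing half the cells, at or below 5 µM in either medium; inactive = CC50 above 5 µM in every panel.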

This assay can be described thus: HEK293T cell viability reduction – WST-1 absorbance, serum-free and serum media, powder, cytotoxicity control for pPAFAH inhibitor project, dose response (AID 588768). An outline of the steps:
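System: 293T HEK cells / Medium: DMEM with or without 10% FCS / Compound dosing: 7-point 1:5 series up to 50 µM / Schedule: 48 h compound exposure of cells at 37 °C / Technique: WST-1 colorimetric absorbance / Read-out basis: CC50 from three-parameter sigmoidal fit of percent cell viability / Control set: no-compound cells high, no-cell wells low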

Broadly, the CC50 is the concentration at which the toxic effect on the cells reaches its halfway point.

On to `Cc1cc(N2CCN(C(=O)Oc3ccc([N+](=O)[O-])cc3)CC2)c2ccccc2n1`, for which the CC50 is 13 µM (inactive) (with 10% FCS) and 0.061 µM (without serum).
The like results for `Cc1cc(N2CCN(C(=O)Oc3ccc(-c4ccccc4)cc3)CC2)c2ccccc2n1` were, in that order, 12 µM (inactive) and 1.8 µM.
Regarding `Cc1cc(N2CCN(C(=O)Oc3ccc(-c4ccccc4)cn3)CC2)c2ccccc2n1`, the CC50 by setting is: (with 10% FCS) 35 µM (inactive); (without serum) 6.7 µM (inactive).
